The source of these data is ChEMBL document CHEMBL1154561, “Bioactive compounds from Combretum erythrophyllum” (J Nat Prod, 2000).

In brackets after ≈: the same amount, converted by molar mass.

The test system of one test is HeLa. Put plainly: Cytotoxicity against human HeLa cells by XTT assay. Format: functional, cell-based. Background: Tetrazolium dyes change colour on reduction, which living cells bring about.
The test system of another test is A549. Put plainly: Cytotoxicity against human A549 cells by XTT assay. The format is functional, cell-based.
Test [1] concerns Saccharomyces cerevisiae. Put plainly: Inhibition of Saccharomyces cerevisiae RS321NYCp50 in galactose medium by microtiter plate assay. The format is functional, organism-based. In a few lines: (§1)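 Yeast in minimal medium with galactose or glucose at 2% final. Samples are dissolved in 10% DMSO at 10× final concentration and added 1:10 to the cell suspension in triplicate, with 10% DMSO wells as controls. Plates are incubated at 30 °C in high humidity for 48-72 h and read when control growth reaches OD 0.15-0.25. Inhibition = 1 − (ODtest − ODblank)/(ODplate median − ODblank); IC50 in µg/mL.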

Test [2] has as its system Saccharomyces cerevisiae. Put plainly: Inhibition of pRAD52 recombination repair gene/topoisomerase 1 deficient Saccharomyces cerevisiae RS321N carrying pRAD52 in glucose medium by microtiter plate assay. The format is functional, organism-based. In a few lines:
as §1

Test [3] deals with Saccharomyces cerevisiae. Put plainly: Inhibition of pRAD52 recombination repair gene/topoisomerase 1 deficient Saccharomyces cerevisiae RS321N carrying pRAD52 in galactose medium by microtiter plate assay. The format is functional, organism-based. In a few lines:
as §1

The test system of test [4] is Saccharomyces cerevisiae. Put plainly: Inhibition of Saccharomyces cerevisiae RS321 expressing Rad52.erg6.top1 by agar diffusion assay. The format is functional. In general terms: A growth-free zone around the sample is the usual read-out of agar diffusion tests.
Test [5] relates to Saccharomyces cerevisiae. Put plainly: Inhibition of Saccharomyces cerevisiae RS322 expressing Rad52.erg6 by agar diffusion assay. The format is functional.
For test [6], the system named is Saccharomyces cerevisiae. Put plainly: Inhibition of Saccharomyces cerevisiae RS188 expressing wild type erg6 by agar diffusion assay. Format: functional, organism-based.

In general, IC50 refers to the midpoint of a concentration-inhibition curve. Take `COc1ccc(/C=C\c2cc(OC)c(OC)c(OC)c2)c(O[C@H]2O[C@@H](CO)[C@H](O)[C@@H](O)[C@@H]2O)c1O`: the IC50 is 1.5 µg/mL (≈ 3.03 µM) in the test with HeLa; 7 µg/mL (≈ 14.2 µM) with A549; 13 µg/mL (≈ 26.3 µM) with Saccharomyces cerevisiae [1]; 3 µg/mL in the test with Saccharomyces cerevisiae [2]; greater than 100 µg/mL in the test with Saccharomyces cerevisiae [3].
Take `COc1ccc(/C=C\c2cc(OC)c(OC)c(OC)c2)c(O)c1O` [COMBRETASTATIN A-1]: the IC12 in the test with Saccharomyces cerevisiae [4] came to 2.2 µg/mL; with Saccharomyces cerevisiae [5] it was 33.5 µg/mL; in the test on Saccharomyces cerevisiae [6], 80.1 µg/mL. Besides, the IC50 in the test on Saccharomyces cerevisiae [1] came out at 1.8 µg/mL (≈ 5.42 µM); with Saccharomyces cerevisiae [2] it was 18 µg/mL; in the test on Saccharomyces cerevisiae [3], 53 µg/mL.
On to `COc1ccc(CCc2cc(OC)c(OC)c(OC)c2)c(O[C@H]2O[C@@H](CO)[C@H](O)[C@@H](O)[C@@H]2O)c1O`, for which the IC12 in the test on Saccharomyces cerevisiae [4], in the test on Saccharomyces cerevisiae [5] and with Saccharomyces cerevisiae [6] was greater than 100 µg/mL throughout. Moreover, the figures for the IC50 with Saccharomyces cerevisiae [1], in the test with Saccharomyces cerevisiae [2] and in the test on Saccharomyces cerevisiae [3] were 25 µg/mL (≈ 50.4 µM), greater than 100 µg/mL and greater than 100 µg/mL, respectively.
